pEC50: −log10 of the molar value.
How the values were obtained:
[1] = molecular target: T1, Potassium/sodium hyperpolarization-activated cyclic nucleotide-gated channel 2 (Mus musculus, UniProt O88703); experiment: Blockade of mouse HCN2 expressed in HEK293 cells at -120 f-current amplitude by patch-clamp electrophysiological assay; format: cell-based
T1 sequence (O88703 whole entry): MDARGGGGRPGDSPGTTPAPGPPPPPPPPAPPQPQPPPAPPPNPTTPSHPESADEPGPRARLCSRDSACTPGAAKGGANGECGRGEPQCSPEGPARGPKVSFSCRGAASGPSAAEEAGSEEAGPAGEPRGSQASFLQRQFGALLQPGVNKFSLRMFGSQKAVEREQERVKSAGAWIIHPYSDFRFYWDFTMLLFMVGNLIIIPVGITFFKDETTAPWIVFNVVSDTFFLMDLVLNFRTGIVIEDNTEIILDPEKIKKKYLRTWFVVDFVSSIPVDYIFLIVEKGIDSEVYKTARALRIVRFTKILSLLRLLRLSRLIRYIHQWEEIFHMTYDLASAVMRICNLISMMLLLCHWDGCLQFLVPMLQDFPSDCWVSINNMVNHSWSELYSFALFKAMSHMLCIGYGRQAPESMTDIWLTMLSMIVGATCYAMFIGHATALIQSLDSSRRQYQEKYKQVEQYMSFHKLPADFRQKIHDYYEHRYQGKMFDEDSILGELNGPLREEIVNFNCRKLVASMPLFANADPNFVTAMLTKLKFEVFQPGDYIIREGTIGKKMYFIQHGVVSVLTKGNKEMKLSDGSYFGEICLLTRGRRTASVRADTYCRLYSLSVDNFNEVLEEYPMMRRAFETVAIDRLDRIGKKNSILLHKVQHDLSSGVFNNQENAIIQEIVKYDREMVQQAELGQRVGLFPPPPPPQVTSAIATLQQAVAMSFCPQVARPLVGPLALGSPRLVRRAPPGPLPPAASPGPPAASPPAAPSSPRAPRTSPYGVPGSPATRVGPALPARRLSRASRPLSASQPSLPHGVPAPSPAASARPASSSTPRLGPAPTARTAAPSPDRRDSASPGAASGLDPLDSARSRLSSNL
Method in brief: (§1)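 HEK293 cells stably transfected with mouse HCN1, mouse HCN2 or human HCN4. Patch-clamp recordings of hyperpolarization-activated f-current at varied concentrations to derive EC50.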

[2] = molecular target: Potassium/sodium hyperpolarization-activated cyclic nucleotide-gated channel 1 (Mus musculus) (UniProt O88704); experiment: Blockade of mouse HCN1 expressed in HEK293 cells at 5 uM at -120 f-current amplitude by patch-clamp electrophysiological assay relative to control; format: cell-based
Sequence of Potassium/sodium hyperpolarization-activated cyclic nucleotide-gated channel 1 (Mus musculus) (O88704 whole entry): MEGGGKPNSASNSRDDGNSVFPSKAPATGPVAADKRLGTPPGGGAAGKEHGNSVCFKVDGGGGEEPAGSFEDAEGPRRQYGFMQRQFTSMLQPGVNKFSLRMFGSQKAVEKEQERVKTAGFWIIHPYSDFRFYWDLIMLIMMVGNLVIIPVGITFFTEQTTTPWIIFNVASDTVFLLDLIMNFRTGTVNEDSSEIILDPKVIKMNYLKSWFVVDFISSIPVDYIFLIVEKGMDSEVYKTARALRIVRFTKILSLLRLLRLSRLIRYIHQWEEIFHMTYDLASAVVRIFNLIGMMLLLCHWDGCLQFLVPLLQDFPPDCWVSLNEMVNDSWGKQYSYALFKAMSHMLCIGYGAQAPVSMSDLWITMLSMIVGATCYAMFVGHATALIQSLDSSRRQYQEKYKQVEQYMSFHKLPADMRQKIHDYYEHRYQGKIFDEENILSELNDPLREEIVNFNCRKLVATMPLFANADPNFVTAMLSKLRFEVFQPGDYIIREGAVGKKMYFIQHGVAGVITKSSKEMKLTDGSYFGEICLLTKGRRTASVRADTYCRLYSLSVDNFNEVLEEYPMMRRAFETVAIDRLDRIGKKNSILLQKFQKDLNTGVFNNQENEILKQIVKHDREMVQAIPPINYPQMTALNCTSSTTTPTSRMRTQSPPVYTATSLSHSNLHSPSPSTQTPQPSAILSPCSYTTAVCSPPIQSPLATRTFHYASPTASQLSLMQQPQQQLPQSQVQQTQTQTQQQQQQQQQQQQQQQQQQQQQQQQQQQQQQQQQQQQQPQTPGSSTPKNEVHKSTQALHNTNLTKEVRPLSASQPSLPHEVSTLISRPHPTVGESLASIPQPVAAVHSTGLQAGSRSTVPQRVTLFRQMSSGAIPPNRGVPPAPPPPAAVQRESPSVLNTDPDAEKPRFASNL
Method in brief: (§2)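 Single-concentration patch-clamp screen at 5 μM on HEK293 cells stably expressing mouse HCN1 or human HCN4. f-current block normalized to control; mean ± SEM of three to five experiments.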

[3] = molecular target: T2, Potassium/sodium hyperpolarization-activated cyclic nucleotide-gated channel 4 (Homo sapiens, UniProt Q9Y3Q4); experiment: Blockade of human HCN4 expressed in HEK293 cells at -120 f-current amplitude by patch-clamp electrophysiological assay; format: cell-based; method in brief: as §1
T2 sequence (Q9Y3Q4 whole entry): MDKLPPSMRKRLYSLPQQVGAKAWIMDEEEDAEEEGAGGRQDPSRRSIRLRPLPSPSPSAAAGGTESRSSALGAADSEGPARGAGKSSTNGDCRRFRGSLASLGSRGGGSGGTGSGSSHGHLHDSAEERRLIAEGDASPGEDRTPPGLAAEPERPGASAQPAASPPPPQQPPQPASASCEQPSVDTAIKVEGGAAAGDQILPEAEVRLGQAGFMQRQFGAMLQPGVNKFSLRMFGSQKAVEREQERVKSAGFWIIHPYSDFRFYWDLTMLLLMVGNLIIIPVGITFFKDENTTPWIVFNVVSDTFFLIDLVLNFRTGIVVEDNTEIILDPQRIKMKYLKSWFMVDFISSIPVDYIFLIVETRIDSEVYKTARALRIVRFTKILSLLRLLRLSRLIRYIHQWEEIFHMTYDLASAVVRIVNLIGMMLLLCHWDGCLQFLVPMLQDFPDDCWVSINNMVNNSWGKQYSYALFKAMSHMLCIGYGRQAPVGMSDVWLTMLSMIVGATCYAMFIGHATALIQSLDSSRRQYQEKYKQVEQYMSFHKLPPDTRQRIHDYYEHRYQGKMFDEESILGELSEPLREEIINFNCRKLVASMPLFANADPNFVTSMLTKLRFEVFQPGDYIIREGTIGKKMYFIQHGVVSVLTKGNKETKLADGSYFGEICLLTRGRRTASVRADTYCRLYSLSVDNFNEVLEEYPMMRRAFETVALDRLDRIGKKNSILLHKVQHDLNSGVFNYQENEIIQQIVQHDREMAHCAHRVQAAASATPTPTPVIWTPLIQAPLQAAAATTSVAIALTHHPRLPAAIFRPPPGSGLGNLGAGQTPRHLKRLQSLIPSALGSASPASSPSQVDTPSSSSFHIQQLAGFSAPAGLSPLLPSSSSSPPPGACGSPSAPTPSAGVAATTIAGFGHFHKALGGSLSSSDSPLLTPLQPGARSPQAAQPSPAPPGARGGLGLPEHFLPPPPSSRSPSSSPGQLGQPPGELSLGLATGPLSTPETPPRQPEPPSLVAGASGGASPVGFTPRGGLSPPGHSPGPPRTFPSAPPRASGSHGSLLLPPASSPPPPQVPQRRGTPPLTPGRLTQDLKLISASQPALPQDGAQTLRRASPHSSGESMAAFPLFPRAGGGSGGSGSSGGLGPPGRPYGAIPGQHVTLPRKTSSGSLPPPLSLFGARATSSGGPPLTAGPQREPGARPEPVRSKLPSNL

[4] = molecular target: Potassium/sodium hyperpolarization-activated cyclic nucleotide-gated channel 1 (Mus musculus, UniProt O88704); experiment: Blockade of mouse HCN1 expressed in HEK293 cells at -120 f-current amplitude by patch-clamp electrophysiological assay; format: cell-based; method in brief: as §1
Sequence of Potassium/sodium hyperpolarization-activated cyclic nucleotide-gated channel 1 (O88704 whole entry): as the sequence (O88704 whole entry) above

[5] = molecular target: T3, Potassium/sodium hyperpolarization-activated cyclic nucleotide-gated channel 4 (Homo sapiens) (UniProt Q9Y3Q4); experiment: Blockade of human HCN4 expressed in HEK293 cells at 5 uM at -120 f-current amplitude by patch-clamp electrophysiological assay relative to control; format: cell-based; method in brief: as §2
T3 sequence (whole entry): T2 sequence (Q9Y3Q4 whole entry)

[6] = Blockade of HCN in guinea pig spontaneously beating atria assessed as reduction of heart rate measured for 15 mins; format: tissue-based, Cavia porcellus
Method in brief: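 Isolated spontaneously beating guinea pig atria; cumulative concentrations 10-9-10-4 M applied, decrease in atrial rate recorded. EC50 obtained by fitting the concentration-effect curve to the Hill equation; mean ± SEM of three to four experiments.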

Mus musculus [7] = species on record: Mus musculus; experiment: Selectivity ratio of EC50 for mouse HCN2 to EC50 for mouse HCN1
Method in brief: (§3)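 Selectivity expressed as the ratio of EC50 values from patch-clamp on stably transfected HEK293 cells expressing mouse HCN1, mouse HCN2 or human HCN4.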

[8] = Selectivity ratio of EC50 for mouse HCN2 to EC50 for human HCN4; method in brief: as §3
Mus musculus [9] = species on record: Mus musculus; experiment: Selectivity ratio of EC50 for mouse HCN1 to EC50 for mouse HCN2; method in brief: as §3
[10] = Selectivity ratio of EC50 for mouse HCN1 to EC50 for human HCN4; method in brief: as §3

Compound: COc1cc2c(cc1OC)CC(=O)N(CCCN(C)C[C@H]1Cc3cc(OC)c(OC)cc31)CC2 [IVABRADINE]
- pEC50 [1]: 5.34
- residual activity [2]: 47%
- pEC50 [3]: 5.37
- pEC50 [4]: 5.35
- residual activity [5]: 49%

Compound: COc1ccc([C@H](C)CN(C)C/C=C/CN2C=Cc3cc(OC)c(OC)cc3CC2=O)cc1OC
- residual activity [2]: 85%
- residual activity [5]: 71%

Compound: COc1ccc([C@H](C)CN(C)C/C=C\CN2C=Cc3cc(OC)c(OC)cc3CC2=O)cc1OC
- pEC50 [1]: 4.59
- residual activity [2]: 76%
- pEC50 [3]: 4.50
- pEC50 [4]: 4.50
- residual activity [5]: 91%

Compound: COc1ccc([C@H](C)CN(C/C=C\CN2C=Cc3cc(OC)c(OC)cc3CC2=O)C/C=C\CN2C=Cc3cc(OC)c(OC)cc3CC2=O)cc1OC
- pEC50 [1]: 4.30
- residual activity [2]: 76%
- pEC50 [3]: 3.87
- pEC50 [4]: 4.75
- residual activity [5]: 92%

Compound: COc1ccc(CCN(C)CCCN2CCc3cc(OC)c(OC)cc3CC2=O)cc1OC [ZATEBRADINE]
- pEC50 [1]: 5.26
- pEC50 [6]: 4.87
- pEC50 [3]: 5.07
- pEC50 [4]: 4.78

Compound: COc1ccc([C@@H](C)CN(C/C=C/CN2C=Cc3cc(OC)c(OC)cc3CC2=O)C/C=C/CN2C=Cc3cc(OC)c(OC)cc3CC2=O)cc1OC
- residual activity [2]: 60%
- residual activity [5]: 73%

Compound: COc1ccc(CCN(C)C/C=C\CN2C=Cc3cc(OC)c(OC)cc3CC2=O)cc1OC
- pEC50 [1]: 4.61
- residual activity [2]: 53%
- pEC50 [6]: 4.80
- pEC50 [3]: 5.15
- pEC50 [4]: 5.25
- residual activity [5]: 59%

Compound: COc1ccc([C@@H](C)CN(C)C/C=C/CN2C=Cc3cc(OC)c(OC)cc3CC2=O)cc1OC
- residual activity [2]: 85%
- residual activity [5]: 72%

Compound: COc1ccc(CCN(C)C/C=C/CN2C=Cc3cc(OC)c(OC)cc3CC2=O)cc1OC
- pEC50 [1]: 4.76
- residual activity [2]: 35%
- pEC50 [6]: 4.95
- pEC50 [3]: 5.14
- pEC50 [4]: 5.64
- residual activity [5]: 53%

Compound: COc1ccc(CCN(C/C=C\CN2C=Cc3cc(OC)c(OC)cc3CC2=O)C/C=C\CN2C=Cc3cc(OC)c(OC)cc3CC2=O)cc1OC
- pEC50 [1]: 3.83
- residual activity [2]: 82%
- pEC50 [3]: 4.15
- pEC50 [4]: 3.97
- residual activity [5]: 75%

Compound: COc1ccc([C@H](C)CN(C/C=C/CN2C=Cc3cc(OC)c(OC)cc3CC2=O)C/C=C/CN2C=Cc3cc(OC)c(OC)cc3CC2=O)cc1OC
- residual activity [2]: 93%
- residual activity [5]: 83%

Compound: COc1ccc([C@@H](C)CN(C)C/C=C\CN2C=Cc3cc(OC)c(OC)cc3CC2=O)cc1OC
- pEC50 [1]: 5.64
- residual activity [2]: 63%
- Selectivity ratio (Mus musculus [7]): 4
- pEC50 [6]: 5.15
- pEC50 [3]: 4.60
- pEC50 [4]: 5.03
- Selectivity ratio [8]: 10
- residual activity [5]: 83%

Compound: COc1ccc([C@@H](C)CN(C/C=C\CN2C=Cc3cc(OC)c(OC)cc3CC2=O)C/C=C\CN2C=Cc3cc(OC)c(OC)cc3CC2=O)cc1OC
- pEC50 [1]: 4.74
- residual activity [2]: 27%
- Selectivity ratio (Mus musculus [9]): 30
- pEC50 [6]: 3.95
- pEC50 [3]: 3.98
- Selectivity ratio [10]: 170
- pEC50 [4]: 6.22
- residual activity [5]: 93%

Reference: ChEMBL document CHEMBL1250521, “Design, synthesis, and preliminary biological evaluation of new isoform-selective f-current blockers” (J Med Chem, 2010)
